{"data": "Results pooled from the literature", "target": "Homeodomain-interacting protein kinase 3 (HIPK3, Homo sapiens, UniProt Q9H422)", "note": "Lines come from different studies, so protocols differ."}
{"Structure (SMILES)": "C1=C/COCc2cc(ccc2OCCN2CCCC2)Nc2nccc(n2)-c2cccc(c2)COC/1", "test": "binding", "setting": "0.1 µM", "quantity": "remaining binding", "value": "15%"}
{"Structure (SMILES)": "C#Cc1cc(-c2cc(Nc3nc(N[C@@H](C)c4ccc(F)cn4)ncc3Cl)n[nH]2)ccc1C=O", "test": "enzyme activity, inhibitor", "setting": "0.2 µM", "quantity": "inhibition", "value": "39.6%"}
{"Structure (SMILES)": "C=CC(=O)N1CCC([C@@H]2CCNc3c(C(N)=O)c(-c4ccc(Oc5ccccc5)cc4)nn32)CC1", "test": "enzyme activity, inhibitor", "setting": "1 µM", "quantity": "inhibition", "value": "4%"}
{"Structure (SMILES)": "CCCCC(=O)Nc1ccc(-c2ccc3ncn(CCC)c(=O)c3c2)cn1", "test": "binding, competition with immobilised ligand", "setting": "0.5 µM", "quantity": "remaining binding", "value": "100%"}
{"Structure (SMILES)": "CN1CCN(C(=O)c2ccc(NC(=O)Nc3ccc(N(C)c4ccnc(Nc5ccc(CS(C)(=O)=O)cc5)n4)cc3)cc2)CC1", "test": "binding, competition with immobilised ligand", "setting": "1 µM", "quantity": "remaining binding", "value": "71%"}
{"Structure (SMILES)": "CC(C)S(=O)(=O)c1ccc2nccc(Nc3ccc4sc(C5CCCC5)nc4c3)c2c1", "test": "enzyme activity, inhibitor", "setting": "1 µM", "quantity": "activity vs control", "value": "102%"}
{"Structure (SMILES)": "CO[C@@H]1[C@H](N(C)C(=O)c2ccccc2)C[C@H]2O[C@]1(C)n1c3ccccc3c3c4c(c5c6ccccc6n2c5c31)C(=O)NC4", "test": "enzyme activity, inhibitor", "setting": "1 µM", "quantity": "inhibition", "value": "30%"}
{"Structure (SMILES)": "Cc1ccc(NC(=O)c2ccnc(C(F)(F)F)c2)cc1-c1cc(OCCO)nc(N2CCOCC2)c1", "test": "binding, competition with immobilised ligand", "setting": "1 µM", "quantity": "remaining binding", "value": "98%"}
